Bioassay records as filed in PubChem.
TAAR1 antagonist: human TAAR1 antagonists, primary screen, Fluo-8 calcium fluorescence, CHO RD-HGA16 cells; Trace amine-associated receptor 1 (Homo sapiens), Q96RJ0; antagonist; inhibition, % at 3 µM; 360,000 compounds, 1.5% hits;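 active = inhibition above a per-plate cutoff, the mean inhibition of test compounds on that plate plus 3 SD, cut at about 49% in these data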;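 note: 0% = DMSO plus EC80 beta-PEA response and 100% = DMSO alone without agonist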
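System: RD-HGA16 CHO cells with stable hTAAR1 and Gα16 | Probe or stimulus: EC80 β-phenethylamine stimulus | Dosing: 3 µM, single point | Times: Dye loading 75 min at 37 °C, then 30 min room temperature | Measured by: Fluo-8 calcium-sensitive fluorescence | Read-out basis: % inhibition of agonist calcium response | Replicates: n of 1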
V1R ag counter: agonists of human V1a receptor, primary screen, counter-screen for OXTR agonist project, fluorescence, CHO-V1R cells | 320,000 compounds, 0.25% hits | AID 2797, 2010 | Vasopressin V1a receptor (Homo sapiens), P37288 | Fluo-8 calcium fluorescence, agonist mode; 0% DMSO, 100% 3 nM vasopressin | activation, % at 3 µM;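 active = activation above the mean activation of all tested compounds plus 3 SD, per screening run, cut at about 20% in these data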;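 note: signal is peak over basal fluorescence ratio across a 100 second FLIPR read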
OXTR potentiator: human OXTR potentiators, primary screen, fluorescence, CHO-OTR cells, Fluo-8 calcium; AID 2445, 2010; activation, % at 3 µM; Oxytocin receptor (Homo sapiens), P30559; 320,000 compounds, 0.061% hits; Fluo-8 calcium fluorescence, potentiator mode; 0% = oxytocin EC15, 100% = EC100;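 active = activation above that plate's cutoff, the mean activation of tested compounds plus 3 SD, cut at about 6.6% in these data, passing the limit was not always enough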;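 note: 100% uses oxytocin at 75 nM as the full agonist control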
Target sequence (P30559 whole entry, looked up): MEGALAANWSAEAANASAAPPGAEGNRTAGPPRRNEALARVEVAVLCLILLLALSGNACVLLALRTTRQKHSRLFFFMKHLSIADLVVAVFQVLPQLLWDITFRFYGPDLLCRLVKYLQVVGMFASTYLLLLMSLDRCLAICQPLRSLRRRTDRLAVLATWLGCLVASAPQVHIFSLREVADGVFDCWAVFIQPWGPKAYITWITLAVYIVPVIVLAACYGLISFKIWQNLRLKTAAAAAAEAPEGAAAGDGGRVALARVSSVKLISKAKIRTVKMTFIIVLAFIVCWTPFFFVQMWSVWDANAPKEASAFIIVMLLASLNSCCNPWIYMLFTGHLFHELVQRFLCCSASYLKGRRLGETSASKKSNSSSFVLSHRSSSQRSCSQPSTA
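Assay system: CHO-OTR cells, human receptor / Also added: oxytocin at about EC15, sub-maximal agonist stimulus / Dosing: single dose, 3.0 µM nominal final compound concentration / Incubation: 6 min pre-incubation, 100 s read / Technique: Fluo-8 calcium dye fluorescence / Read-out: % activation vs EC15 and EC100 oxytocin / Benchmarks: EC15 oxytocin low, 75 nM oxytocin high / Replicates: singlicate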
OXTR ag: human OXTR agonists, primary screen, fluorescence, CHO-OTR cells, Fluo-8 calcium | Fluo-8 calcium fluorescence; normalized: DMSO 0%, oxytocin 100% | activation, % at 3 µM | 320,000 compounds, 0.32% hits | Oxytocin receptor (Homo sapiens), P30559 | AID 2435, 2010;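 active = activation above the mean of all tested compounds plus 3 SD, cutoff set per screening run, cut at about 20% in these data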;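 note: peak over basal fluorescence ratio from a 100 s FLIPR kinetic read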
TAAR1 ag: human TAAR1 agonists, primary screen, Fluo-8 calcium fluorescence, CHO RD-HGA16 cells; 360,000 compounds, 0.99% hits; vehicle wells 0%, saturating PEA agonist 100%; activation, % at 3 µM; Trace amine-associated receptor 1 (Homo sapiens), Q96RJ0;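 active = activation above the mean activation of all test compounds in the run plus 3 SD, cut at about 38% in these data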
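System: CHO RD-HGA16 cells carrying human TAAR1 plus Gα16; Incubation: 17-24 h seeding, 75 min 37 °C dye, 30 min RT; Measured by: Fluo-8 fluorescence, 5 s baseline then 140 s kinetic read; Control set: DMSO and PEA EC100; Replication: single well for each compound.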
Starred values were filed as active, the others as inactive. Rows were chosen to be rich in hits. Some 2.3% of all compounds tested hit in one or more screens of this group.

Screening Cc1ccc(Cl)cc1N1CCN(C(=O)c2cc3c(=O)[nH]c4ccccc4c3n2C)CC1 returned TAAR1 antagonist 50.9*, V1R ag counter 8.6, OXTR potentiator -12.9, OXTR ag 14.3 and TAAR1 ag 19.4.
`CC(=O)Nc1cc(-c2ccccc2)cn2c(-c3cccc(C(C)=O)c3)cnc12` gave TAAR1 antagonist 49.3* and TAAR1 ag -1.0.
Screening CCOC(=O)C1=C(CC)Nc2ccccc2N=C1NC(=O)CCNC(C)=O returned TAAR1 antagonist -20.2, V1R ag counter -0.6, OXTR potentiator 0.1, OXTR ag 0.3 and TAAR1 ag 1.8.
Screening Cc1ccc(NC(=O)NC(=S)NC(=O)c2ccccc2)cc1 returned TAAR1 antagonist -5.0, V1R ag counter 1.9, OXTR potentiator -2.1, OXTR ag 1.1 and TAAR1 ag 2.2.
`Cc1[nH]c2ccccc2c1C(=O)C(=O)NCCc1c[nH]c2ccccc12` gave TAAR1 antagonist 75.1*, V1R ag counter 3.6, OXTR potentiator -7.5, OXTR ag 6.7 and TAAR1 ag 45.3*.
Screening Cc1ccc(NC(=O)N(Cc2ccco2)C(C)c2ccco2)cc1C (stereo not drawn) returned TAAR1 antagonist -2.8, V1R ag counter -0.9, OXTR potentiator -3.2, OXTR ag -2.2 and TAAR1 ag -1.1.
CC(C)Nc1ncnc2c1ncn2[C@H]1CN(Cc2cccnc2)C[C@@H](CO)O1 was read as TAAR1 antagonist -25.0 and TAAR1 ag 11.7.
Screening O=C(Oc1ccccc1)c1ccc(-n2cnnn2)cc1 returned TAAR1 antagonist 8.6, V1R ag counter 0.6, OXTR potentiator -19.1, OXTR ag -0.2 and TAAR1 ag 3.5.
`CN(C)C=NC(=O)c1cc(C(=O)c2ccc(C(C)(C)C)cc2)c[nH]1` gave TAAR1 antagonist 13.1, V1R ag counter 1.9, OXTR potentiator -3.9, OXTR ag 1.0 and TAAR1 ag 1.7.
For OC1CCN(CC(O)C(F)(F)F)CC1 (stereo not drawn) the results were TAAR1 antagonist 6.9, V1R ag counter 0.7, OXTR potentiator -1.3, OXTR ag 1.2 and TAAR1 ag 0.4.
COc1cc(/C=C2\C(=O)N(CCC#N)N=C2C)ccc1OCC(=O)Nc1ccccc1 was read as TAAR1 antagonist 54.3*, V1R ag counter 1.5, OXTR potentiator -7.9, OXTR ag 1.6 and TAAR1 ag 13.3.
For O=c1c2ccccc2oc2cc(C#CC3(O)CCCCC3)ccc12 the results were TAAR1 antagonist 28.2, V1R ag counter 0.4, OXTR potentiator -11.3, OXTR ag -1.6 and TAAR1 ag 30.6.
`Cc1ccc(C)c(C(O)c2ncc(-c3ccc(C(F)(F)F)cc3)[nH]2)c1` (stereo not drawn) gave TAAR1 antagonist 48.7* and TAAR1 ag 21.6.
`C[C@@H]1COC(=O)[C@H](CC(=O)OC(C)(C)C)C/C=C\C[C@@H](CC(=O)N(CCO)Cc2ccccc2)C(=O)N1` gave TAAR1 antagonist -7.1, V1R ag counter 0.5, OXTR potentiator -6.3, OXTR ag 0.1 and TAAR1 ag 3.7.
`O=C(Nc1ncc(Cc2ccc(SC(F)F)cc2)s1)c1ccccc1` gave TAAR1 antagonist 30.8, V1R ag counter 14.9, OXTR potentiator -6.7, OXTR ag 13.6 and TAAR1 ag 44.3*.
Screening CCN(CC)c1ccc2c(-c3ccc(S(=O)(=O)O)cc3S(=O)(=O)[O-])c3ccc(=[N+](CC)CC)cc-3oc2c1 returned V1R ag counter 179.8*, OXTR potentiator -9.6 and OXTR ag 266.0*.
Screening S=c1[nH]nc(-c2ccncc2)n1/N=C/C(Cl)=C\c1ccccc1 returned TAAR1 antagonist -13.4, V1R ag counter 6.6, OXTR potentiator 14.4, OXTR ag 8.2 and TAAR1 ag 52.4*.
`CCN(CC)CCn1c(=S)[nH]c2cc(C(=O)NCc3ccc(C)cc3)ccc2c1=O` gave TAAR1 antagonist -15.5, V1R ag counter 1.7, OXTR potentiator -5.5, OXTR ag 0.2 and TAAR1 ag 1.6.
`O=C(Cn1c(C(F)(F)F)nc2ccccc21)OCC(=O)c1c[nH]c2ccccc12` gave TAAR1 antagonist 41.1, V1R ag counter 2.9, OXTR potentiator -9.8, OXTR ag 4.4 and TAAR1 ag 13.4.
CC1(C(=O)Nc2cnc3ccccc3c2)CCN1Cc1ccccc1OC(F)F (stereo not drawn) was read as TAAR1 antagonist 61.6* and TAAR1 ag 4.3.
For CC(C)CN(C(=O)COC(=O)C(C)N1C(=O)c2ccccc2C1=O)c1c(N)n(Cc2ccccc2)c(=O)[nH]c1=O (stereo not drawn) the results were TAAR1 antagonist -15.8, V1R ag counter 0.4, OXTR potentiator -6.3, OXTR ag -0.2 and TAAR1 ag 1.9.
For Cc1cc(/C=C2/C(=O)N(C)C(=S)N2C)ccc1N1CCCC1 the results were TAAR1 antagonist 47.8, V1R ag counter 29.4*, OXTR potentiator -20.6, OXTR ag 22.6* and TAAR1 ag 26.4.
`CCOc1ccc(C(=O)Cc2cc(OC)c(OC)cc2[N+](=O)[O-])cc1` gave TAAR1 antagonist 63.3*, V1R ag counter 0.1, OXTR potentiator -4.6, OXTR ag 1.0 and TAAR1 ag 42.2*.
Screening C=CCSC1=C(C#N)C(c2ccccc2Cl)C(C(=O)c2cccs2)C(O)(C(F)(F)F)N1 (stereo not drawn) returned TAAR1 antagonist 56.1*, V1R ag counter 1.6, OXTR potentiator -12.8, OXTR ag 0.1 and TAAR1 ag 7.1.
`Cc1cccc(NC(=O)NCC2CC2)c1` gave TAAR1 antagonist -5.7 and TAAR1 ag 6.1.
`CC(C)c1ccc(/C=C/C(=O)Nc2nc3ccc([N+](=O)[O-])cc3s2)cc1` gave TAAR1 antagonist -13.6, V1R ag counter 0.4, OXTR potentiator -0.1, OXTR ag -0.2 and TAAR1 ag 11.9.
`COc1ccccc1CNC(=O)c1csc(Cc2ccc(Cl)cc2)n1` gave TAAR1 antagonist 50.2*, V1R ag counter 1.8, OXTR potentiator -9.2, OXTR ag 1.6 and TAAR1 ag 8.1.
Screening Cc1cc(N2CCN(C(=O)OC(C)(C)C)C[C@@H]2C)ccc1N1CCN(Cc2ccccc2)[C@H](C)C1 returned TAAR1 antagonist 8.5 and TAAR1 ag -2.1.
O=C(NCC1CCN(C(=O)C(=O)c2cccs2)CC1)c1ccc2c(c1)OCO2 was read as TAAR1 antagonist -9.8 and TAAR1 ag 0.4.
CCOc1cc(C(F)(F)F)cnc1/C(N)=N/O was read as TAAR1 antagonist -22.4, V1R ag counter -2.0, OXTR potentiator -8.6, OXTR ag 0.7 and TAAR1 ag 3.5.
